PfM18AAP inh: blocks P. falciparum M18 aspartyl aminopeptidase; inhibition, % at 7.35 µM; hit rate 1.2% among 290,000; recombinant PfM18AAP, H-Glu-NHMec fluorogenic cleavage;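 active = inhibition above the campaign mean inhibition over all tested compounds plus 3 SD, cut at about 28% in these data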;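 also: 0% = plate median of test compound wells and 100% = 2 mM ZnCl2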
Wee1 degr inh: human Wee1 degradation inhibition, primary screen; HeLa Luc-Wee1K328M stability, luciferase luminescence; 100% = proteasome inhibitor MG132 effect; reporter increase, % at 5 µM; hit rate 1.2% among 220,000; AID 1321;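 active = activation above the mean of all tested compounds plus 3 SD, set per screening run, cut at about 8.8% in these data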;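 also: cells exposed to compound for 20 h before luminescence read; 0% = DMSO alone and 100% = MG132 at 30 µM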
p97 ATPase inh: human p97 ATPase inhibition. AID 1481. P55072. recombinant p97 ATPase, Kinase-Glo ATP luminescence, 3 h. inhibition, % at 8 µM. hit rate 0.42% among 220,000; in the data active = inhibition above about 15%;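 also: 0% = DMSO vehicle and 100% = wells lacking enzyme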
TNF necrop inh: TNF-alpha cell death inhibition in Jurkat FADD-/- cells; Jurkat FADD-/- TNF necroptosis rescue, ATP luminescence, 24 h; 0 = TNF only, 100 = no-TNF cells; activation (protection from cell death), % at 10 µM; hit rate 0.068% among 220,000;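 active = activation, meaning protection from cell death, of at least 50% relative to plate controls; inactive = activation below 50%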;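 also: necroptosis triggered by 40 ng/mL TNF-alpha added together with compound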
zVAD death inh: blocks zVAD induced death of L929 cells | L929 zVAD necroptosis rescue, ATP luminescence, 24 h; with zVAD 60 µM | viability rescue, % at 10 µM | hit rate 0.38% among 220,000 | AID 1377;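 active = activation, scaled between plate controls, above about 75%, limit read from the data; inactive = activation under that limit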;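 also: 0% = zVAD with DMSO and 100% = DMSO alone without zVAD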
RBBP9 inh: inhibitors of human serine hydrolase RBBP9; O75884; recombinant RBBP9, FP-Rh probe fluorescence polarization; inhibition, % at 7.94 µM; hit rate 0.2% among 220,000; AID 1515;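 active = inhibition above the campaign mean of all tested compounds plus 3 SD, cut at about 14% in these data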;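 also: plate controls were DMSO wells with RBBP9 for no effect and wells lacking RBBP9 protein for full effect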
Target sequence (O75884 whole entry, looked up): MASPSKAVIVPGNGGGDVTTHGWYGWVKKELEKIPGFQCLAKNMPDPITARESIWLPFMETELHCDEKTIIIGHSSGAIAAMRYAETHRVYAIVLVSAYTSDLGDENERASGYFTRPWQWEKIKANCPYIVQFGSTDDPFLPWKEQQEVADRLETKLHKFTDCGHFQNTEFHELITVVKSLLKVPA
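Test system: recombinant human RBBP9; Timing: 30 min then 45 min, 25 °C; Detection: fluorescence polarization; Control set: RBBP9 with DMSO as uninhibited control, no-protein wells as full inhibition; Compound dosing: one concentration, 7.94 µM nominal, 0.794% DMSO; Probe or stimulus: FP-Rh activity-based probe, 375 nM before mixing.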
An asterisk follows results filed as active; . = no result shown. An excerpt weighted towards active compounds, which were near 2.7% of everything screened.

SMILES | PfM18AAP inh | Wee1 degr inh | p97 ATPase inh | TNF necrop inh | zVAD death inh | RBBP9 inh
Fc1ccc(-c2n[nH]c(=S)n2-c2ccc3c(c2)OCCO3)cc1 | 8.2 | 9.1* | 3.7 | 0.1 | 2.6 | -4.6
O=C(Nc1ccccc1)Nc1csc2ccccc12 | 4.2 | 10.0* | -3.0 | 3.9 | 1.4 | 4.9
CCOC(=O)c1cnn(-c2ccc(F)cc2)c1N | 0.8 | 3.7 | 5.0 | 1.6 | 0.8 | 8.0
CN(C)c1ccc(N2C(=O)CSC2=S)cc1 | 20.8 | -0.8 | 9.3 | -0.1 | -0.4 | 3.9
Cc1cccc(C)c1N1CCN(C(=O)Cn2cncn2)CC1 | 19.9 | -1.9 | 1.7 | 0.8 | 2.8 | -3.4
CC(=O)CSc1ccc(C(=O)O)cn1 | 2.1 | 0.9 | 0.5 | 1.0 | -0.1 | -5.3
CCOc1cc(C2CC(=O)N3CN(C4CCCCC4)CSC3=C2C#N)ccc1O (centres undefined) | 30.7* | 1.8 | 8.1 | -0.3 | -0.5 | 9.0
CCn1c(SCC(=O)N2CC(C)OC(C)C2)nc2c([nH]c3ccccc32)c1=O (centres undefined) | 1.8 | . | . | . | . | .
COc1ccc2[nH]c(CN3CCN(CC(C)C)C(CCO)C3)c(C)c2c1 (centres undefined) | -6.7 | -2.2 | -2.3 | 2.0 | 0.6 | 0.2
CN(C)c1ccc(C2CC(=O)C=C(Nc3ccccc3N)C2)cc1 (centres undefined) | 18.4 | 6.0 | 10.3 | 5.1 | 0.7 | 2.1
Cc1nn(Cc2c(F)cccc2Cl)c(C)c1[N+](=O)[O-] | -5.1 | 1.7 | 1.4 | 76.3* | 1.4 | 7.1
COc1ccc(NC(=O)NCCCCc2ccccc2)c(OC)c1 | 0.8 | . | . | . | . | .
CC(C)(C)n1nnnc1C(c1ccncc1)N1CCN(c2ccc(O)cc2)CC1 (centres undefined) | 30.2* | -2.9 | 6.7 | -0.2 | 0.8 | 7.4
CC1CCCCN1S(=O)(=O)c1cccc(S(=O)(=O)N2CCOCC2)c1 (centres undefined) | 0.3 | 5.4 | 2.9 | 2.3 | 0.3 | 6.9
CCN(CC)S(=O)(=O)c1ccc(N/N=C/c2ccc(O)cc2O)nc1 | 36.5* | 4.2 | 12.9 | -18.6 | 7.3 | 0.0
O=C(Nc1ccc(NC(=O)c2ccc(Cl)cc2Cl)cc1)c1cccs1 | 0.6 | . | . | . | . | .
C/C(CCC(C)C)=N\NC(=S)Nc1cc(S(=O)(=O)N2CCOCC2)ccc1N1CCOCC1 | 28.2* | 1.6 | 4.8 | 2.8 | 0.4 | -9.4
COc1cccc(CN2CCN(Cc3nc4c(s3)CCCC4)CC2CCO)c1 (centres undefined) | -6.7 | 10.1* | -2.2 | -0.1 | 0.4 | -5.9
NC(=O)CSc1nc2scc(-c3ccco3)c2c(=O)n1-c1ccccc1 | -5.6 | -1.3 | 14.6* | -2.9 | 2.1 | -11.7
Oc1ccccc1C=NCCN=Cc1ccccc1O | -6.8 | -0.9 | -0.3 | -3.9 | 0.3 | -6.9
Cc1[nH]c(C)c2c(=O)n(-c3ccccc3)ncc12 | -8.0 | 14.3* | -6.8 | 0.6 | 1.4 | -10.5
Cc1cccc2sc(NNC(=O)c3cc(-c4cccs4)nc4ccccc34)nc12 | 31.4* | -3.5 | 7.3 | -5.5 | . | -6.1
CN1CCC(=C2c3ccccc3C=Cc3ccccc32)CC1 | 5.8 | 9.7* | 4.0 | -1.4 | -1.2 | -7.1
COc1ccc(C2=Nn3c(nnc3-c3ccco3)SC2)cc1 | -3.8 | 0.9 | 0.5 | -9.6 | -0.7 | 0.4
O=C(NNC(=O)c1cc2cc(Br)ccc2oc1=O)c1ccc(O)cc1 | 9.7 | -1.5 | 14.7* | 0.0 | 1.4 | -7.4
SMILES | PfM18AAP inh | Wee1 degr inh | p97 ATPase inh | TNF necrop inh | zVAD death inh | RBBP9 inh
CCOc1ccccc1CN1CCNC(=O)C1CC(=O)N(C)C1CCOCC1 (centres undefined) | 7.9 | . | . | . | . | .
CCOc1ccccc1N(CC(=O)Nc1cccc2ccccc12)S(C)(=O)=O | -11.9 | . | . | . | . | .
Cc1cc(C)n(CCN(C)C(=O)C2CCC(=O)N(CCc3cccc(F)c3)C2)n1 (centres undefined) | 0.6 | . | . | . | . | .
CC(C)(C)OC(=O)N1CCC[C@H]1C(=O)N/N=C/c1cccc2nccnc12 | 2.1 | 0.9 | 4.1 | 1.1 | 0.5 | -4.3
CCOC(=O)NC(N(O)c1cccc(Cl)c1)C(Cl)(Cl)Cl (centres undefined) | 31.2* | 4.3 | 0.3 | -5.3 | 0.8 | 4.6
CCOC(=O)c1c(CN2CCOCC2)n(-c2ccccc2)c2cc(Br)c(O)cc12 | 7.8 | 4.6 | 1.1 | -2.7 | -0.1 | 3.0
COc1ccc(-c2csc(-c3ccc(C(=O)O)cc3)n2)cc1 | -2.9 | 10.0* | -0.1 | 0.9 | 3.4 | -0.6
CC1CCc2sc(C(=O)OC(C)C(=O)Nc3ncc(Cl)cc3Cl)cc2C1 (centres undefined) | -0.1 | 10.1* | 4.3 | 1.8 | 1.2 | 3.6
Oc1ccc(C2=CSC3=NCCN23)cc1O | 55.2* | . | . | . | . | .
Cc1[nH]n(-c2ccccc2)c(=O)c1C(C[N+](=O)[O-])c1ccc(Cl)cc1 (centres undefined) | 28.5* | -2.0 | 2.2 | 3.0 | -0.7 | 8.3
Cc1ccc(-n2cnc3cc(NCc4cccs4)ccc32)cc1 | 24.1 | 0.4 | -9.1 | -1.2 | 1.2 | 0.9
C=CCNC(=S)Nc1ccc(C)cc1[N+](=O)[O-] | 8.3 | 9.1* | 6.2 | 0.3 | 0.8 | -5.5
O=C(O)c1cccc(CN2C(=O)S/C(=C/c3ccccc3[N+](=O)[O-])C2=O)c1 | 19.4 | 0.9 | 3.3 | -2.1 | 0.5 | -6.1
Cc1ccc(/C=C2\SC(=S)N(c3cccnc3)C2=O)o1 | 31.3* | 3.4 | 6.8 | 3.9 | -0.8 | 1.6
O=c1c2ccccc2cnn1Cc1n[nH]c(=S)n1-c1cc(Cl)cc(Cl)c1 | 30.4* | -2.9 | 6.4 | 0.7 | 1.1 | 1.4
COCc1cc(C)nc(SCC(=O)Oc2ccccc2)c1C#N | 1.1 | 5.6 | 3.4 | 0.7 | 0.2 | 2.1
COc1cccc(/C=N/Nc2ncnc3c2[nH]c2ccc(C)cc23)c1OC | 8.8 | -2.4 | 8.9 | -5.1 | 69.8 | 4.8
CC(=O)Nc1ccc(NC(=O)Cc2sc(-c3cccnc3)nc2-c2ccc(C)cc2)cc1 | -1.2 | -0.9 | 14.8* | -1.6 | 0.1 | -0.1
O=C(NCCN1CCOCC1)c1ccc2c(c1)ncn2C1CCCCC1 | -3.5 | -0.3 | -4.7 | 0.5 | 88.4* | -11.7
Cc1ccc(NC(=O)c2cc(C(=O)c3cc(Cl)ccc3O)cn(-c3ccc(C)cc3)c2=O)cc1 | -1.3 | -0.4 | -3.6 | 1.1 | 5.5 | -15.7
COC(=O)c1sc(NC(=O)C2CCCO2)c(C(=O)OC)c1C (centres undefined) | -1.1 | -1.2 | 0.8 | -2.1 | -0.5 | -5.0
CCOC(=O)CC1Sc2ccccc2NC1=O (centres undefined) | -0.6 | 0.0 | 8.0 | -0.8 | -0.3 | -1.1
OC(c1ccccc1)c1nc2ccccc2s1 (centres undefined) | -1.3 | 0.3 | 4.3 | 50.0* | 6.2 | -2.3
O=C(CN1CCCc2ccccc21)NC(=O)NC1CCCCC1 | 4.9 | 9.2* | -0.4 | 0.4 | 5.6 | 5.9
CCOc1ccccc1-n1c(=O)c2ccccc2c2ccccc2c1=O | -1.9 | -1.1 | -1.6 | 1.7 | 0.8 | -14.6
